Results reported in the EternaBench riboswitch data.

System: MS2 coat protein
Assay: apparent Kd, MS2 coat protein; higher = weaker binding; RNA-MaP array; FMN 200 µM where present
How it was run: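 Designs were transcribed by stalled E. coli RNA polymerase on Illumina sequencing-chip clusters. They were titrated with SNAP-549-labelled MS2 coat protein from 0.7 or 1.5 nM, doubling to 3 µM, in 100 mM Tris-HCl pH 7.5, 80 mM KCl, 4 mM MgCl2, BSA, DTT, yeast tRNA and Tween-20, without and then with constant ligand. The apparent Kd is the median of filtered per-cluster fits after normalisation of green signal to red-channel RNA signal and control-cluster median Fmax.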

[1] = designed as: OFF switch for flavin mononucleotide, no ligand
[2] = ligand present: flavin mononucleotide, designed as: OFF switch for flavin mononucleotide
[3] = designed as: ON switch for flavin mononucleotide, no ligand
[4] = ligand present: flavin mononucleotide, designed as: ON switch for flavin mononucleotide

**Q.** For “CUUUUGUGAGGAUAUCAGUAGUAAAAAAAUAAAAUUACUAUUGAGAAGGCACAUGAGGAUCACCCAUGUUCCUC”, which “apparent Kd” value [1] is on record?
**A.** 34.5 nM

**Q.** And the “apparent Kd” value [2]?
**A.** 168 nM

**Q.** “CUUUUGUGAGGAUAUCAGUAGUAAAAAAUUAAAAUUACUACUGAGAAGGCACAUGAGGAUCACCCAUGUUCCUC” was tested. Which “apparent Kd” value [1] did it give?
**A.** 40.1 nM

**Q.** And the “apparent Kd” value [2]?
**A.** 284 nM

**Q.** For “CUUUUGUGAGGAUAUCAGUAGUAAAAGAAUAAAAUUACUACUGAGAAGGCACAUGAGGAUCACCCAUGUUCCUC”, which “apparent Kd” value [1] is on record?
**A.** 42.5 nM

**Q.** And the “apparent Kd” value [2]?
**A.** 239 nM

**Q.** How did the “apparent Kd” value [1] turn out when “CUUUUGUGAGGAUAUCAGUAGUAGAACAAUAGUACUACUACUGAGAAGGCACAUGAGGAUCACCCAUGUUUCUC” was run?
**A.** 62.3 nM

**Q.** What about the “apparent Kd” value [2] of the same sequence?
**A.** 302 nM

**Q.** What does the source list for “CUUUUGUGAGGAUAUCAGUAGUUAAAAAAUAAAAUUACUACUGAGAAGGCACAUGAGGAUCACCCAUGUUCCUC”?
**A.** apparent Kd [1]: 42.5 nM; apparent Kd [2]: 308 nM

**Q.** What does the source list for “CUUUUGUGAGGAUAUCAGUAUUAAAUAAAUAAAAUUACUACUGAGAAGGCACAUGAGGAUCACCCAUGUUCCUC”?
**A.** apparent Kd [1]: 33.4 nM; apparent Kd [2]: 201 nM

**Q.** For “CUUUUGUGAGGAUAUUUGUAGUAAAUAAAUAAAAUUACUACUGAGAAGGCACAUGAGGAUCACCCAUGUUCCUC”, which “apparent Kd” value [1] is on record?
**A.** 24.3 nM

**Q.** What about the “apparent Kd” value [2] of the same sequence?
**A.** 156 nM

**Q.** What does the source list for “GAAAACCAAGGAUAUACAUGAGGAUCACCCAUGUAGGUUGGGACGCCAUAAAGGCGAUGUAGAAGGUGGGAAAA”?
**A.** apparent Kd [1]: 21.9 nM; apparent Kd [2]: 33.6 nM

**Q.** Which results are given for “GAAAAGGUAGGAUAUACGAAAAAAAAGGGUAGAAAAAAAAAACAUGAGGAUCACCCAUGUAGAAGGACCAAAAG”?
**A.** apparent Kd [1]: 39.6 nM; apparent Kd [2]: 93.2 nM

**Q.** Which “apparent Kd” value [1] does the source give for “GAAAAGGUAGGAUAUACGAAAAAAAAGGGUAGAAAAAAAGCACAUGAGGAUCACCCAUGUAGAAGGACCAAAAG” here?
**A.** 36.7 nM

**Q.** What about the “apparent Kd” value [2] of the same sequence?
**A.** 132 nM

**Q.** Which results are given for “GAAAUAAUGUAAGGAUAUACAUGAGGAUUUCUCGUAGAAGGUACAAGACAUGAGGAUCACCCAUGUGUCGCUCCGUAGAGCGUA”?
**A.** apparent Kd [3]: 308 nM; apparent Kd [4]: 299 nM

**Q.** Which results are given for “GAACGUGACAUGAGGAUCACCCAUGUUGCCUUGGCCAGGUCGUAGGAUAUCCUGAUGAUUAAUUUGGAGAAGGGCGACUGGGAG”?
**A.** apparent Kd [3]: 36.1 nM; apparent Kd [4]: 15.3 nM

**Q.** With “GAACUGAAGCAUAGCUUUAGUCGUACAUGAGGAUCACCCAUGUAGGAUAUAGUAGGCAUAGCUUACUAGAAGGAUAGAGUGAUC” as the sequence, how does the “apparent Kd” value [1] read?
**A.** 254 nM

**Q.** And the “apparent Kd” value [2]?
**A.** 106 nM

**Q.** Which results are given for “GAAGAGACAGGAUAUACAUGAGGAUCACCCAUGUGAGUAUGUUGGAGGCGGAGGAGGUGUAGAAGGGUCAAAGA”?
**A.** apparent Kd [1]: 24.3 nM; apparent Kd [2]: 26.1 nM

**Q.** With “GAAGCACACAUUAACAUGAGGAUCACCCAUGUCAAAAGACAUGAGGAUAUGGAUCUGAAGAAGAUCCAGAAGGCAUUGUGCUAA” as the sequence, how does the “apparent Kd” value [3] read?
**A.** 388 nM

**Q.** What about the “apparent Kd” value [4] of the same sequence?
**A.** 25.6 nM

**Q.** How did the “apparent Kd” value [3] turn out when “GAAGCACACAUUAACAUGAGGAUCACCCAUGUCAAAAGACGUGAGGAUAUGGAUCUGAAGAAGAUCCAGAAGGCACUGUGCUAA” was run?
**A.** 8.83 nM

**Q.** And the “apparent Kd” value [4]?
**A.** 6 nM

**Q.** What does the source list for “GAAUACCUAGGAUAUACAUGAGGAUCACCCAUGUCAGUAGACUCGGAAAAGUCUCUCAGUAGAAGGAGGACCAG”?
**A.** apparent Kd [1]: 35.2 nM; apparent Kd [2]: 79.3 nM

**Q.** With “GAAUCGAAAAUACGAGCAUGUACACAGGAUAUCCCGUGACAUGAGGAUCACCCAUGUAACACAUUGGAGAAGGGUGUUCACGUA” as the sequence, how does the “apparent Kd” value [3] read?
**A.** 153 nM

**Q.** What about the “apparent Kd” value [4] of the same sequence?
**A.** 14.8 nM

**Q.** Which “apparent Kd” value [1] does the source give for “GAAUUCUCAGGAUAUGUGCGAAGUUACAUGAGGAUCACCCAUGUUAGCCCGUGUCUUUGAGCAGAAGGGAGAGGCU” here?
**A.** 14 nM

**Q.** What about the “apparent Kd” value [2] of the same sequence?
**A.** 13.6 nM

**Q.** For “GACAGCGACACAGGAUAUGUCAAUUUUACAUGAGGAUCACCCAUGUCCGAAGCAGAAGGGUGAUCGCACGCACACUAAGCCAUG”, which “apparent Kd” value [3] is on record?
**A.** 86.5 nM

**Q.** What about the “apparent Kd” value [4] of the same sequence?
**A.** 98.3 nM

**Q.** How did the “apparent Kd” value [3] turn out when “GACAUACAUGAGGAUCACCCAUGUUCAGAAGGACAAGGAUAUGUGUGGAAACCAUACUAUACAGAAGGUGUCUGUC” was run?
**A.** 37.6 nM

**Q.** What about the “apparent Kd” value [4] of the same sequence?
**A.** 19.9 nM

**Q.** Which “apparent Kd” value [3] does the source give for “GACAUGAGGAUCACCCAUGUCCAUGCAAGAGUAGUUGAGACCAGAAGGACCUUGCGGAGCGCAGGGUAGGAUAUGGAGCCCUCA” here?
**A.** 36.3 nM

**Q.** And the “apparent Kd” value [4]?
**A.** 8.75 nM

**Q.** “GACAUGGGCUAGAAGGCCUAUCUAUUUAAGUACGAUUUAGAACAGCAUAGGAGGAUAUGGCUAACAUGAGGAUCACCCAUGUUC” was tested. Which “apparent Kd” value [3] did it give?
**A.** 170 nM

**Q.** What about the “apparent Kd” value [4] of the same sequence?
**A.** 39.2 nM

**Q.** Which “apparent Kd” value [3] does the source give for “GACAUGGUCUAGAAGGGCUAUCUAUUUAAGUACGAUUUAGAACAGCAUAGCAGGAUAUGGCUAACAUGAGGAUCACCCAUGUUC” here?
**A.** 40.5 nM

**Q.** And the “apparent Kd” value [4]?
**A.** 18.7 nM

**Q.** With “GACCGCGAGGAAGGAUAUGGAGCCUUAUUGGCUCCAGAAGGUCCAUAAAGGACAUGAGGAUCACCCAUGUGGUGAGAAGCGGUC” as the sequence, how does the “apparent Kd” value [3] read?
**A.** 2070 nM

**Q.** And the “apparent Kd” value [4]?
**A.** 179 nM

**Q.** Which “apparent Kd” value [3] does the source give for “GACGGACAUGAGGAUCACCCAUGUAGGUUGGCCACAGGAUAUGCAAAACGGCCUGCCGCGGCAGAAGGGUGAGCCC” here?
**A.** 39.1 nM

**Q.** And the “apparent Kd” value [4]?
**A.** 43.7 nM

**Q.** What does the source list for “GACGUACAUGAGGAUCACCCAUGUACAAACGUACAAGGAUAUGUGUGGAAACCGUACUAUACAGAAGGUGUUUGUC”?
**A.** apparent Kd [3]: 14.3 nM; apparent Kd [4]: 14.1 nM

**Q.** What does the source list for “GACGUACAUGAGGAUCACCCAUGUACAGACGUACAAGGAUAUGUGUGGAAACCGUACUAUACAGAAGGUGUUUGUC”?
**A.** apparent Kd [3]: 15.7 nM; apparent Kd [4]: 15 nM
